ChEMBL document CHEMBL3877264, “Quinolidene-rhodanine conjugates: Facile synthesis and biological evaluation” (Eur J Med Chem, 2017)
In brackets after ≈: the same amount, converted by molar mass.

Columns and labels:
Type in all cases: functional
[1] = system: Mycobacterium tuberculosis; assay: Growth inhibition of Mycobacterium bovis BCG ATCC 35743 at dormant stage at 30 ug/ml measured after 12 days by nitrate reductase dye based two fold dilution method relative to control; conditions: BCG str. ATCC 35743, 288 h, read-out: GI
Procedure, shortened: (§1)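 M. bovis BCG was grown in Dubos medium and assayed in Mycobacterium pheli minimal medium (pH 6.6), with compounds from DMSO stocks. Incubation lasted 8 days for active and 12 days for dormant cultures. Viability was read by nitrate reductase at 540 nm against cell-free blanks, with vehicle set as 100% growth. Primary screen was at 30, 10 and 3 µg/ml, in triplicate, mean ± SD. MIC was taken from dose-response curves.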

Escherichia coli [2] = assay: Antibacterial activity against Escherichia coli NCIM 2688 measured after 8 hrs; conditions: NCIM 2688, 8 h
Procedure, shortened: (§2)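 Bacteria grown in LB at 37 °C and 180 rpm to OD 1. Compounds added to wells, then 0.1% inoculum of 1 OD culture (620 nm). Growth read as OD at 620 nm after 8 h for gram-negative and after 12 h for gram-positive strains.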

Candida albicans = assay: Antifungal activity against Candida albicans NCIM 3471 by standard agar method
Procedure, shortened: (§3)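 MICs determined by standard agar method; DMSO as solvent control.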

Bacillus subtilis [3] = assay: Antibacterial activity against Bacillus subtilis NCIM 2079 measured after 12 hrs; conditions: NCIM 2079, 12 h; procedure, shortened: as §2
Pseudomonas fluorescens [4] = assay: Antibacterial activity against Pseudomonas fluorescens NCIM 2036 measured after 8 hrs; conditions: NCIM 2036, 8 h; procedure, shortened: as §2
Bacillus subtilis [5] = assay: Growth inhibition of Bacillus subtilis NCIM 2079 at 10 ug/ml measured after 12 hrs relative to control; conditions: NCIM 2079, 12 h, read-out: GI; procedure, shortened: as §2
Staphylococcus aureus [6] = assay: Growth inhibition of Staphylococcus aureus NCIM 2010 at 3 ug/ml measured after 12 hrs relative to control; conditions: NCIM 2010, 12 h, read-out: GI; procedure, shortened: as §2
Staphylococcus aureus [7] = assay: Growth inhibition of Staphylococcus aureus NCIM 2010 at 10 ug/ml measured after 12 hrs relative to control; conditions: NCIM 2010, 12 h, read-out: GI; procedure, shortened: as §2
Aspergillus niger = assay: Antifungal activity against Aspergillus niger NCIM 1196 by standard agar method; procedure, shortened: as §3
[8] = system: Mycobacterium tuberculosis; assay: Growth inhibition of Mycobacterium bovis BCG ATCC 35743 at dormant stage measured after 12 days by nitrate reductase dye based two fold dilution method; conditions: BCG str. ATCC 35743, 288 h; procedure, shortened: as §1
[9] = system: Mycobacterium tuberculosis; assay: Growth inhibition of Mycobacterium tuberculosis H37Ra ATCC 25177 at dormant stage measured after 12 days by XTT dye based two fold dilution method; conditions: H37Ra ATCC 25177, 288 h
Procedure, shortened: (§4)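 MTB H37Ra was grown in Dubos medium, then exposed in Mycobacterium pheli minimal medium (pH 6.6) to compounds dissolved in DMSO. The assay ended on day 8 (active) or day 12 (dormant). Viable cells were measured by XTT reduction menadione assay at 470 nm, blank-corrected, relative to vehicle control. Triplicates were expressed as mean ± SD. MIC came from dose-response curves.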

Escherichia coli [10] = assay: Growth inhibition of Escherichia coli NCIM 2688 at 30 ug/ml measured after 8 hrs relative to control; conditions: NCIM 2688, 8 h, read-out: GI; procedure, shortened: as §2
[11] = system: Mycobacterium tuberculosis; assay: Growth inhibition of Mycobacterium bovis BCG ATCC 35743 at dormant stage at 3 ug/ml measured after 12 days by nitrate reductase dye based two fold dilution method relative to control; conditions: BCG str. ATCC 35743, 288 h, read-out: GI; procedure, shortened: as §1
Pseudomonas fluorescens [12] = assay: Growth inhibition of Pseudomonas fluorescens NCIM 2036 at 3 ug/ml measured after 8 hrs relative to control; conditions: NCIM 2036, 8 h, read-out: GI; procedure, shortened: as §2
Bacillus subtilis [13] = assay: Growth inhibition of Bacillus subtilis NCIM 2079 at 30 ug/ml measured after 12 hrs relative to control; conditions: NCIM 2079, 12 h, read-out: GI; procedure, shortened: as §2
[14] = Antifungal activity against Fusarium oxysporum NCIM 1332 by standard agar method; procedure, shortened: as §3
[15] = Antifungal activity against Cryptococcus neoformans NCIM 576 by standard agar method; procedure, shortened: as §3
[16] = system: Mycobacterium tuberculosis; assay: Growth inhibition of Mycobacterium bovis BCG ATCC 35743 at dormant stage at 10 ug/ml measured after 12 days by nitrate reductase dye based two fold dilution method relative to control; conditions: BCG str. ATCC 35743, 288 h, read-out: GI; procedure, shortened: as §1
Pseudomonas fluorescens [17] = assay: Growth inhibition of Pseudomonas fluorescens NCIM 2036 at 10 ug/ml measured after 8 hrs relative to control; conditions: NCIM 2036, 8 h, read-out: GI; procedure, shortened: as §2
[18] = system: Mycobacterium tuberculosis; assay: Growth inhibition of Mycobacterium tuberculosis H37Ra ATCC 25177 at active stage measured after 8 days by XTT dye based two fold dilution method; conditions: H37Ra ATCC 25177, 192 h; procedure, shortened: as §4
Escherichia coli [19] = assay: Growth inhibition of Escherichia coli NCIM 2688 at 10 ug/ml measured after 8 hrs relative to control; conditions: NCIM 2688, 8 h, read-out: GI; procedure, shortened: as §2
Staphylococcus aureus [20] = assay: Antibacterial activity against of Staphylococcus aureus NCIM 2010 measured after 12 hrs; conditions: NCIM 2010, 12 h; procedure, shortened: as §2
Escherichia coli [21] = assay: Growth inhibition of Escherichia coli NCIM 2688 at 3 ug/ml measured after 8 hrs relative to control; conditions: NCIM 2688, 8 h, read-out: GI; procedure, shortened: as §2
Bacillus subtilis [22] = assay: Growth inhibition of Bacillus subtilis NCIM 2079 at 3 ug/ml measured after 12 hrs relative to control; conditions: NCIM 2079, 12 h, read-out: GI; procedure, shortened: as §2
[23] = system: Mycobacterium tuberculosis; assay: Growth inhibition of Mycobacterium bovis BCG ATCC 35743 at active stage measured after 8 days by nitrate reductase dye based two fold dilution method; conditions: BCG str. ATCC 35743, 192 h; procedure, shortened: as §1
Staphylococcus aureus [24] = assay: Growth inhibition of Staphylococcus aureus NCIM 2010 at 30 ug/ml measured after 12 hrs relative to control; conditions: NCIM 2010, 12 h, read-out: GI; procedure, shortened: as §2
Pseudomonas fluorescens [25] = assay: Growth inhibition of Pseudomonas fluorescens NCIM 2036 at 30 ug/ml measured after 8 hrs relative to control; conditions: NCIM 2036, 8 h, read-out: GI; procedure, shortened: as §2
Aspergillus flavus = assay: Antifungal activity against Aspergillus flavus NCIM 539 by standard agar method; procedure, shortened: as §3

Compound | inhibition of growth at 30 µg/mL [1] [%] | MIC (Escherichia coli [2]) [µg/mL] | MIC (Candida albicans) [µg/mL] | MIC (Bacillus subtilis [3]) [µg/mL] | MIC (Pseudomonas fluorescens [4]) [µg/mL] | inhibition of growth at 10 µg/mL (Bacillus subtilis [5]) [%] | inhibition of growth at 3 µg/mL (Staphylococcus aureus [6]) [%] | inhibition of growth at 10 µg/mL (Staphylococcus aureus [7]) [%] | MIC (Aspergillus niger) [µg/mL] | IC50 [8] [µg/mL] | IC90 [8] [µg/mL] | IC50 [9] [µg/mL] | IC90 [9] [µg/mL] | inhibition of growth at 30 µg/mL (Escherichia coli [10]) [%] | inhibition of growth at 3 µg/mL [11] [%] | inhibition of growth at 3 µg/mL (Pseudomonas fluorescens [12]) [%] | inhibition of growth at 30 µg/mL (Bacillus subtilis [13]) [%] | MIC [15] [µg/mL] | inhibition of growth at 10 µg/mL [16] [%] | MIC (Staphylococcus aureus [20]) [µg/mL] | other results
O=C(O)CN1C(=O)/C(=C/c2cc3ccccc3nc2Cl)SC1=S | 34.2 | > 30 | 125 (≈ 343 µM) | > 30 | > 30 | -24.5 | -17.2 | -8.62 | 100 (≈ 274 µM) | > 30 | > 30 | > 30 | > 30 | -12.1 | 23.5 | -16.1 | -22.6 | 100 (≈ 274 µM) | 32.9 | > 30 | MIC [14]: 125 µg/mL (≈ 343 µM); inhibition of growth at 10 µg/mL (Pseudomonas fluorescens [17]): -75.5%; IC50 [18]: > 30 µg/mL; IC90 [18]: > 30 µg/mL; inhibition of growth at 10 µg/mL (Escherichia coli [19]): -8.37%; inhibition of growth at 3 µg/mL (Escherichia coli [21]): -10.4%; inhibition of growth at 3 µg/mL (Bacillus subtilis [22]): -12%; IC50 [23]: > 30 µg/mL; IC90 [23]: > 30 µg/mL; inhibition of growth at 30 µg/mL (Staphylococcus aureus [24]): -7.84%; inhibition of growth at 30 µg/mL (Pseudomonas fluorescens [25]): 13.8%
Cc1ccc2cc(/C=C3\SC(=S)N(CC(=O)O)C3=O)c(Cl)nc2c1 | 11.4 | > 30 | 125 (≈ 330 µM) | > 30 | > 30 | -1.27 | -13.1 | -23.6 | 75 (≈ 198 µM) | > 30 | > 30 | > 30 | > 30 | -12.5 | 22.7 | -11.5 | 2.96 | 150 (≈ 396 µM) | 22.4 | > 30 | MIC (Aspergillus flavus): 100 µg/mL (≈ 264 µM); MIC [14]: 125 µg/mL (≈ 330 µM); inhibition of growth at 10 µg/mL (Pseudomonas fluorescens [17]): -10.7%; IC50 [18]: > 30 µg/mL; IC90 [18]: > 30 µg/mL; inhibition of growth at 10 µg/mL (Escherichia coli [19]): 2.04%; inhibition of growth at 3 µg/mL (Escherichia coli [21]): 1.9%; inhibition of growth at 3 µg/mL (Bacillus subtilis [22]): 2.07%; IC50 [23]: > 30 µg/mL; IC90 [23]: > 30 µg/mL; inhibition of growth at 30 µg/mL (Staphylococcus aureus [24]): -16%; inhibition of growth at 30 µg/mL (Pseudomonas fluorescens [25]): -8.32%
O=C(O)CCN1C(=O)/C(=C/c2cc3cc(Cl)ccc3nc2Cl)SC1=S | 56.5 | > 30 | 200 (≈ 484 µM) | > 30 | > 30 | -1.12 | -7.27 | -36.7 | 200 (≈ 484 µM) | > 30 | > 30 | > 30 | > 30 | 37.3 | 13.7 | 3.17 | 0.333 | 150 (≈ 363 µM) | 25.7 | > 30 | MIC (Aspergillus flavus): 100 µg/mL (≈ 242 µM); inhibition of growth at 10 µg/mL (Pseudomonas fluorescens [17]): 6.58%; IC50 [18]: > 30 µg/mL; IC90 [18]: > 30 µg/mL; inhibition of growth at 10 µg/mL (Escherichia coli [19]): 27.1%; inhibition of growth at 3 µg/mL (Escherichia coli [21]): 20.6%; inhibition of growth at 3 µg/mL (Bacillus subtilis [22]): 1.91%; IC50 [23]: > 30 µg/mL; IC90 [23]: > 30 µg/mL; inhibition of growth at 30 µg/mL (Staphylococcus aureus [24]): -65.7%; inhibition of growth at 30 µg/mL (Pseudomonas fluorescens [25]): -10%
NC[C@H]1O[C@H](O[C@H]2[C@H](O)[C@@H](O[C@H]3O[C@H](CO)[C@@H](O)[C@H](N)[C@H]3O)[C@H](N)C[C@@H]2N)[C@H](O)[C@@H](O)[C@@H]1O [KANAMYCIN] | – | 0.67 (≈ 1.38 µM) | – | 0.25 (≈ 0.516 µM) | 0.012 (≈ 0.0248 µM) | – | – | – | – | – | – | – | – | – | – | – | – | – | – | 16 (≈ 33 µM) | –
